Only some compounds are listed: those with a hit (about 2.6% of all), similar ones and a draw of the others.
SENP8 block-1: SENP8 protease inhibitors, primary screen, biochemical, luminescence; purified SENP8, Z-RLRGG-aminoluciferin cleavage; AID 2540, 2010; 1.2% of 330,000 active; inhibition, % at 10 µM; Sentrin-specific protease 8 (Homo sapiens), Q96LD8; in the data active = inhibition above about 50%
SENP7 block: SENP7 protease inhibitors, primary screen, biochemical, luminescence, uHTS | 1.5% of 330,000 active | Sentrin-specific protease 7 (Homo sapiens), Q9BQF6 | AID 434973, 2010 | recombinant SENP7, Z-RLRGG-aminoluciferin luminescence, 40 min | inhibition, % at 5 µM;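 active = inhibition above about 50% at the single test dose, limit read from the data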
Target sequence (Q9BQF6 706-1050 limits assumed): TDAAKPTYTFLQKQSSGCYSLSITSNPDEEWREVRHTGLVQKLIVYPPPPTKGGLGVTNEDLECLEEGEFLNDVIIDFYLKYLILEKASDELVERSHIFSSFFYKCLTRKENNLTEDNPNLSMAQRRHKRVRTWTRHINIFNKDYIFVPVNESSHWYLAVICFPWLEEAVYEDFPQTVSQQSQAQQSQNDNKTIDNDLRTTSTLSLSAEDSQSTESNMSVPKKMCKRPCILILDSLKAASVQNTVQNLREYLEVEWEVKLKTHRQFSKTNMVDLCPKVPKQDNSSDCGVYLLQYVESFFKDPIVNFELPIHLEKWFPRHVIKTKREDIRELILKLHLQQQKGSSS
SENP1 FRET inh: human SENP1 catalytic domain inhibitors, primary screen, biochemical, FRET, uHTS | inhibition, % at 10 µM | Sentrin-specific protease 1 (Homo sapiens), Q9P0U3 | recombinant SENP1 catalytic domain, CyPet-SUMO1-YPet FRET cleavage | AID 624204, 2012 | 0.21% of 360,000 active;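 active = inhibition at least 30% at 10 µM, raw YFP signal under a set limit, fluorescence ratio 0.5 to 1.5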
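Material – human SENP1 catalytic domain · Input – SENP1 enzyme, 20 pM final · Compound dosing – single concentration of 10 µM compound, 0.5% DMSO final · Timing – enzyme reaction for 50 min at room temperature, dark · Measured by – FRET fluorescence in CFP and YFP emission channels · Control set – no-enzyme wells low, DMSO-plus-enzyme wells high control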
SENP6 block: SENP6 protease inhibitors, primary screen, biochemical, luminescence, uHTS; Sentrin-specific protease 6 (Homo sapiens), Q9GZR1; Recombinant SENP6 catalytic domain, aminoluciferin luminescence; inhibition, % at 10 µM; 1.8% of 330,000 active;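 active = inhibition above about 50% at the single tested dose, limit read from the data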
SENP8 block-2: human SENP8 protease inhibitors, primary screen, biochemical, fluorescence, Nedd8 protein substrate, uHTS; AID 602440, 2012; recombinant SENP8; 0.64% of 360,000 active; inhibition, % at 20 µM; in the data active = inhibition mostly above about 40%, no sharp cut-off; inactive = mostly below about 27%
Platelet DG rel: inhibitors of platelet dense granule secretion, primary screen, cell-based, MLPCN, human platelets | human platelet-rich plasma, SFLLRN dense granule ATP release, luminescence | inhibition, %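 (compounds screened at 7.5 µM in platelet-rich plasma)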 | 0.22% of 300,000 active | AID 1663, 2009;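 active = mean replicate score, as percent of positive control, at or above 50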
SENP8 conf: SENP8 protease inhibitors, retest, confirmation, biochemical, luminescence, single concentration; shares compounds with SENP7 block; Recombinant SENP8, Z-RLRGG-aminoluciferin luminescence, 60 min; inhibition, % at 12.5 µM; 40% of 6,200 active; AID 488912, 2010;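 active = mean inhibition across replicates above about 50%, limit read from the data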
SENP6 conf: SENP6 protease inhibitors, confirmation, biochemical, luminescence, single concentration; shares compounds with SENP7 block; recombinant SENP6, Z-RLRGG-aminoluciferin luminescence; inhibition, % at 12.5 µM; 58% of 6,200 active; AID 488915, 2010
SENP7 confirm: SENP7 protease inhibitors, retest, confirmation, biochemical, luminescence, single concentration; shares compounds with SENP7 block; recombinant SENP7, Z-RLRGG-aminoluciferin luminescence, 40 min; inhibition, % at 12.5 µM; 69% of 6,200 active; AID 488917, 2010
Casp3 select: caspase-3 protease inhibitors, confirmation, selectivity assay for SENP inhibitor project, biochemical, single concentration; shares compounds with SENP7 block; purified caspase-3, Z-DEVD-aminoluciferin luminescence, 60 min; inhibition, % at 12.5 µM; 60% of 6,200 active; AID 488918, 2010;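 active = mean inhibition above about 50%, limit read from the data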
Target sequence (P42574 28-227 limits assumed): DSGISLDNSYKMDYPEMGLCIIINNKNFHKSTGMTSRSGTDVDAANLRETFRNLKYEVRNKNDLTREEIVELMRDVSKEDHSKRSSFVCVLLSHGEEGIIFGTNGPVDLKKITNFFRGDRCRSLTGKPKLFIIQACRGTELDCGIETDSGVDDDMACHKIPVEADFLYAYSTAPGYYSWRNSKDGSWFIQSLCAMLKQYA
Luc interf: luminescence interference (SENP counter-screen); shares compounds with SENP7 block; Pre-incubated SENP8/Z-RLRGG-aminoluciferin, luciferase luminescence interference; inhibition, % at 12.5 µM; 39% of 6,200 active; AID 488919;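 active = mean inhibition above about 50% when retested at one dose, limit read from the data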
Of the large screens only hits and unclear results are named; the others gave an inactive call (follow-up assays come after a bar, where shown).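 The calls were made as follows, unless noted: active = mean inhibition above about 50% in the one-dose retest (limit read from the data); inactive = the rest.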

CCOC(=O)Cn1c2ccc(C)cc2c2nc(C)sc21	SENP6 block 51 | SENP8 conf inactive | SENP6 conf inactive | SENP7 confirm inactive | Casp3 select inactive | Luc interf inactive
COc1ccc(CN=C2Nc3ccccc3CS2)cc1	SENP8 block-1 80, SENP7 block 85, SENP6 block 92 | SENP8 conf 86 | SENP6 conf 86 | SENP7 confirm 97 | Casp3 select 81 | Luc interf 88
CSc1cccc(NC(=O)/C=C/c2ccc(Cl)cc2)c1	SENP7 block 59.2, SENP6 block 65.8 | SENP8 conf 53.8 | SENP6 conf 58.7 | SENP7 confirm 83.6 | Casp3 select inactive | Luc interf 51.4
O=c1[nH]c(/C=C/c2cccc([N+](=O)[O-])c2)c([N+](=O)[O-])c(=O)[nH]1	none
CCOC(=O)NNc1ccc2nonc2c1[N+](=O)[O-]	SENP8 block-1 61.1, SENP6 block 63.9 (no result: SENP1 FRET inh, SENP8 block-2) | SENP8 conf 66.0 | SENP6 conf 79.9 | SENP7 confirm inactive | Casp3 select inactive | Luc interf inactive
CCOCCn1c(=O)c2c(nc3n2CC(C)CN3CCc2ccccc2)n(C)c1=O (stereo unspecified)	none
NC(=S)Cc1nc2n(n1)Cc1ccccc1-2	none
CC(C)(C)c1cnnn1-c1ccc(/C=N/Nc2ccc([N+](=O)[O-])cc2)cc1	SENP8 block-1 64.0 | SENP8 conf inactive | SENP6 conf inactive | SENP7 confirm inactive | Casp3 select inactive | Luc interf inactive
O=C(Nc1ccc2oc(-c3ccccc3)nc2c1)C1CCCO1 (stereo unspecified)	none
COc1ccc(C(=O)c2c(C(F)(F)F)oc3c2C(=O)c2ccccc2C3=O)cc1OC	SENP8 block-1 60.4, SENP6 block 58.4, SENP8 block-2 63.4 | SENP8 conf inactive | SENP6 conf 78.8 | SENP7 confirm inactive | Casp3 select 77.5 | Luc interf inactive
Cc1ccc(-c2nc3cc(Cl)ccc3o2)cc1	SENP8 block-1 75.3, SENP7 block 89.9, SENP6 block 90.9 | SENP8 conf inactive | SENP6 conf inactive | SENP7 confirm inactive | Casp3 select inactive | Luc interf inactive
COc1cc2ccccc2cc1C(=O)Nc1ccccc1Cl	SENP6 block 58 | SENP8 conf 72 | SENP6 conf 72 | SENP7 confirm 91 | Luc interf inactive
c1ccc(C2=NNC(c3ccccn3)=NN2)nc1	SENP8 block-1 74, SENP6 block 78 | SENP8 conf inactive | SENP6 conf 89 | SENP7 confirm 100 | Casp3 select 96 | Luc interf 75
Cc1ccccc1-c1nc2sc3c(c2c(=O)o1)CCC3	SENP8 block-1 83.3, SENP7 block 78.6, SENP6 block 87.7 | SENP8 conf inactive | SENP6 conf inactive | SENP7 confirm 53.3 | Casp3 select inactive | Luc interf inactive
Cc1ccc(-c2nc3n(n2)Cc2ccccc2-3)cc1	SENP8 block-1 96, SENP7 block 99, SENP6 block 97 | SENP8 conf 80 | SENP6 conf 91 | SENP7 confirm 103 | Casp3 select 98 | Luc interf 68
CCOC(=O)c1sc(NC(=O)c2ccccc2OC)nc1C	SENP8 block-1 97.7, SENP7 block 101.7, SENP6 block 97.0 | SENP8 conf 79.8 | SENP6 conf 70.3 | SENP7 confirm 99.3 | Casp3 select 63.3 | Luc interf inactive
Cc1ccc(O)c(C(=O)c2cc(C#N)c(=O)n(-c3c(C)n(C)n(-c4ccccc4)c3=O)c2)c1	none
COc1ccc(/C(N)=N/OC(=O)C2CCCCC2)cc1	SENP7 block 68.2 | SENP8 conf inactive | SENP6 conf inactive | SENP7 confirm 60.7 | Casp3 select inactive | Luc interf inactive
Cn1c(/C=C/c2ccccc2)nc2ccccc21	SENP8 block-1 96.6, SENP7 block 98.9, SENP6 block 98.7, Platelet DG rel 81.1 | SENP8 conf 98.8 | SENP6 conf 99.9 | SENP7 confirm 103.0 | Casp3 select 98.6 | Luc interf 98.2
CCCC(=O)Nc1cc(C)cn(Cc2c(F)cccc2Cl)c1=O	none
Cc1ccccc1NC(=O)Nc1nc(C(N)C2CCCCC2)cs1 (stereo unspecified)	none (no result: SENP8 block-1, SENP7 block, SENP6 block, Platelet DG rel)
O=c1c2sc(-c3ccccc3)cc2nc2n1CCC2	SENP8 block-1 81, SENP7 block 91, SENP6 block 93 | SENP8 conf 89 | SENP6 conf 89 | SENP7 confirm 99 | Casp3 select 95 | Luc interf 90
Cc1ccc(NC(=O)C(=O)NCCN2CCN(S(C)(=O)=O)CC2)cc1C	none
O=C(OCc1ccccc1)N1CCN(C(c2ccnc3ccccc23)c2nnnn2-c2ccc3c(c2)OCCO3)CC1 (stereo unspecified)	none (no result: SENP8 block-1, SENP7 block, SENP6 block, Platelet DG rel)
COc1ccc(/C=C/c2nc3ccccc3n2C)cc1	SENP8 block-1 96.0, SENP7 block 100.5, SENP6 block 101.4, Platelet DG rel 112.8 | SENP8 conf 99.5 | SENP6 conf 100.7 | SENP7 confirm 103.3 | Casp3 select 99.0 | Luc interf 96.7
Nc1nccc(/C=C/c2ccc(Cl)cc2)n1	SENP8 block-1 75, SENP7 block 75, SENP6 block 80 | SENP8 conf 74 | SENP6 conf 85 | SENP7 confirm 94 | Casp3 select 79 | Luc interf inactive
Cc1cc2nc(-c3ccc(NC(=O)C(C)C)cc3)oc2cc1C	SENP7 block 70.2 | SENP8 conf inactive | SENP6 conf inactive | SENP7 confirm inactive | Casp3 select inactive | Luc interf inactive

Source: PubChem BioAssay
